Assay results taken from publication PMC10928850 (RSC Advances, 2024).
Converted amounts (≈) assume the structure as drawn.

Experiments:
[1] = Total antioxidant capacity; conditions: mean ± SE, three replicates
[2] = system: human colon (Caco-2) cancer cell line; assay: MTT cytotoxicity, colon cancer Caco-2; format: cell-based; conditions: for IC50: Homo sapiens, Caco-2, 48 h, read-out: IC50 Colon cancer (Caco-2); for Therapeutic index (TI) Colon cancer (Caco-2): IC50 on the normal cells (WI-38)/IC50 on the cancer cells (Caco-2)
[3] = system: bovine serum albumin (BSA); assay: Anti-arthritic: inhibition of protein denaturation; conditions: inhibitory effect, at the same concentration; mean ± SE, three replicates
[4] = system: human lung (A549) cancer cell line; assay: MTT cytotoxicity, lung cancer A549; format: cell-based; conditions: A549, 48 h, read-out: IC50 Lung cancer (A549)
How it was run: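 Human lung A549 cells, run alongside Caco-2 colon cancer and normal WI-38 lung cells, were exposed to test compound. Viability was read by MTT, with optical density at 590. IC50 and percentage growth inhibition were computed with IC50 calculation software.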

proteinase (trypsin) = assay: Anti-arthritic: proteinase inhibitory activity; format: biochemical; conditions: at the same concentration; mean ± SE, three replicates
[5] = target: acetylcholinesterase (AChE) (Homo sapiens, UniProt P22303); assay: Acetylcholinesterase inhibition, Ellman's method; format: biochemical; conditions: for AChE Inhibition (%): at the same concentration, mean ± SE, three replicates
Chain of acetylcholinesterase (AChE) (P22303 32-614, species assumed): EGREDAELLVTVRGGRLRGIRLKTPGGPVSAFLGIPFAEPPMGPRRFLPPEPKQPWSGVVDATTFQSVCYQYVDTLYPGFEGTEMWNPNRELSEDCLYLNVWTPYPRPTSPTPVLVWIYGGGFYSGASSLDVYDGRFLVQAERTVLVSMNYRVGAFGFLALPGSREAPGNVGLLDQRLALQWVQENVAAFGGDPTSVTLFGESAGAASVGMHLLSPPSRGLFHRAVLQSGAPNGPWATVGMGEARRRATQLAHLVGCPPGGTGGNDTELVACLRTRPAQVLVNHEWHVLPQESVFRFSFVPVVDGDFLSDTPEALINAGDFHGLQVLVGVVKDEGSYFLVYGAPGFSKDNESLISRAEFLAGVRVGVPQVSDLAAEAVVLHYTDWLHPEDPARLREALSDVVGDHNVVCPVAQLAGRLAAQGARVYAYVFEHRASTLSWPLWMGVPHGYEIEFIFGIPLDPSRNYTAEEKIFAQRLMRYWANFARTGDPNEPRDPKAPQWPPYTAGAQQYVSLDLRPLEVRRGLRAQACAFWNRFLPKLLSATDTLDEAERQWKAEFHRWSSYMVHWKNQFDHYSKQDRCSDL

[6] = system: normal lung (WI-38) cell line; assay: MTT cytotoxicity, normal lung WI-38; format: cell-based; conditions: Homo sapiens, WI-38, 48 h, read-out: IC50 Normal lung (WI-38)
Iron reducing power = conditions: mean ± SE, three replicates
How it was run: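 Reducing power was measured by the Oyaizu method and expressed in μg mL−1, with ascorbic acid as the standard.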

[7] = ABTS radical scavenging assay; conditions: at equal concentrations; mean ± SE, three replicates
[8] = DPPH radical scavenging activity; conditions: mean ± SE, three replicates
β-glucosidase = assay: β-Glucosidase enzyme inhibition; format: biochemical; conditions: mean ± SE, three replicates; for β-Glucosidase Inhibition (%): at the same concentration
α-glucosidase = α-glucosidase (Saccharomyces cerevisiae, UniProt P53341); assay: α-Glucosidase enzyme inhibition; format: biochemical; conditions: at the same concentration; mean ± SE, three replicates
Chain of α-glucosidase (P53341 whole entry): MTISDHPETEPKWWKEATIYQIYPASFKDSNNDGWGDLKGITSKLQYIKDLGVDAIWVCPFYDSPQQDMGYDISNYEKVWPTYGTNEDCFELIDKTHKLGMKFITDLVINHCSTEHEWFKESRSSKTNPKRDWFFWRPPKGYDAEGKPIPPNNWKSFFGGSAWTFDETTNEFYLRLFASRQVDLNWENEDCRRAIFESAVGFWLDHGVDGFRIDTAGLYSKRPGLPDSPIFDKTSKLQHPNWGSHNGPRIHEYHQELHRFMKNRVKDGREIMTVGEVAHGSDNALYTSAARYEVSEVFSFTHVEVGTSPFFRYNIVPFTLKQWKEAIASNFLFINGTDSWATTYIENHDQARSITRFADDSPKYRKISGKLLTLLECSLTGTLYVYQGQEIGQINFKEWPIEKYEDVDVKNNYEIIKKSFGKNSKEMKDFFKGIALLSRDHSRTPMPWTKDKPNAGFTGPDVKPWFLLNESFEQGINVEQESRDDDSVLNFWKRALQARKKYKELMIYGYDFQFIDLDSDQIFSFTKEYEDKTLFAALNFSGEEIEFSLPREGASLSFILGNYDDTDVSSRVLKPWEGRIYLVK

α-glucosidase enzyme = assay: Electrophoretic α-glucosidase pattern; format: biochemical; conditions: enzyme treated at concentration equivalent to IC50
α-amylase = target: T1, α-amylase (Sus scrofa, UniProt P00690); assay: α-Amylase enzyme inhibition; format: biochemical; conditions: at the same concentration; mean ± SE, three replicates
T1 sequence (P00690 16-511): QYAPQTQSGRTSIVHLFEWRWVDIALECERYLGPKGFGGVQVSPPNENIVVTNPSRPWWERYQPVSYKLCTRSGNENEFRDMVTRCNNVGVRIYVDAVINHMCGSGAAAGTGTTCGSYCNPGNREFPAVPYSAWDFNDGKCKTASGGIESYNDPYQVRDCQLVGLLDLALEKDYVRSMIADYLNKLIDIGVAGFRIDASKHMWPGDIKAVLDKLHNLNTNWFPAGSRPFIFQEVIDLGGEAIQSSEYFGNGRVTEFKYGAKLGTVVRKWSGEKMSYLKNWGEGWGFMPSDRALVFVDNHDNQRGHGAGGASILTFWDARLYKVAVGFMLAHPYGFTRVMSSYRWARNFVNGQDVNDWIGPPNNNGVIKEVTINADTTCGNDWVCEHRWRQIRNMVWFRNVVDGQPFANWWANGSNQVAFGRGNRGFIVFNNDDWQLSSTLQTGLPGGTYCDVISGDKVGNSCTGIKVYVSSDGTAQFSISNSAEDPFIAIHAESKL

Structure (SMILES) | Antioxidant activity TAC [1] [mg gallic acid per g] | IC50 [2] [µg/mL] | Therapeutic index (TI) Colon cancer (Caco-2) [2] | Anti-arthritic activity: Proteinase denaturation (%) [3] [%] | IC50 [4] [µg/mL] | Anti-arthritic activity: Inhibition of proteinase (%) (proteinase (trypsin)) | IC50 [5] [mM] | AChE Inhibition (%) [5] [%] | IC50 [6] [µg/mL] | Antioxidant activity IRP (Iron reducing power) [µg/mL] | Scavenging activity ABTS (%) [7] [%] | Scavenging activity DPPH IC50 [8] [µg/mL] | β-Glucosidase Inhibition (%) (β-glucosidase) | β-Glucosidase IC50 (β-glucosidase) [µg/mL] | α-Glucosidase Inhibition (%) (α-glucosidase) | α-glucosidase band (45 KDa) Qty (Band Quantity) (α-glucosidase enzyme) | α-Amylase Inhibition (%) (α-amylase)
COc1ccc(Nc2nn3c(-c4ccccc4)ccnc3c2C(=O)Nc2ccccc2)cc1 [12a] | 30.58 ± 0.07 | 38.1 (≈ 87.6 µM) | 3.5 | 16.24 ± 0.04 | 47.8 (≈ 110 µM) | 14.91 ± 0.03 | 7.67 | 14.92 ± 0.02 | 134 (≈ 308 µM) | 17.29 ± 0.04 | 25.28 ± 0.06 | 19.63 ± 0.04 | 7.67 ± 0.01 | 6470 ± 10 |  |  | 
COc1ccc(Nc2nn3c(-c4ccccc4)ccnc3c2C(=O)Nc2ccc(Cl)cc2)cc1 [12b] | 31.27 ± 0.07 | 29.8 (≈ 63.3 µM) | 10.24 | 17.55 ± 0.04 | 40.5 (≈ 86.3 µM) | 16.25 ± 0.04 | 6.7 | 16.00 ± 0.04 | 305 (≈ 649 µM) | 17.97 ± 0.04 | 28.23 ± 0.06 | 18.33 ± 0.04 | 9.66 ± 0.02 | 5180 ± 10 |  |  | 
C[C@H]1O[C@H](O[C@H]2[C@H](O)[C@@H](O)[C@@H](O[C@H]3[C@H](O)[C@@H](O)C(O)O[C@@H]3CO)O[C@@H]2CO)[C@H](O)[C@@H](O)[C@@H]1N[C@H]1C=C(CO)[C@@H](O)[C@H](O)[C@H]1O (stereo partly shown) [Acarbose] |  |  |  |  |  |  |  |  |  |  |  |  | 47.70 ± 0.01 | 1070 ± 10 | 55.45 ± 0.01 | completely decreasing the protein band | 65.95 ± 0.01
O=C1O[C@H]([C@@H](O)CO)C(O)=C1O [Ascorbic acid, reference compound] |  |  |  |  |  |  |  |  |  |  | 39.09 ± 0.09 | 4.05 ± 0.01 |  |  |  |  | 
O=C(O)Cc1ccccc1Nc1c(Cl)cccc1Cl [Diclofenac sodium, reference compound] |  |  |  |  |  | 41.88 ± 0.09 |  |  |  |  |  |  |  |  |  |  | 
COc1cccc2c1C(=O)c1c(O)c3c(c(O)c1C2=O)C[C@@](O)(C(=O)CO)C[C@@H]3O[C@H]1C[C@H](N)[C@H](O)[C@H](C)O1 [Doxorubicin, reference compound] |  | 28.4 (≈ 52.3 µM) | 2.67 |  | 31.3 (≈ 57.6 µM) |  |  |  | 76 (≈ 140 µM) |  |  |  |  |  |  |  | 
